Laboratory results reported in ChEMBL document CHEMBL1142173, “Novel macrolide resistance module carried by the IncP-1beta resistance plasmid pRSB111, isolated from a wastewater treatment plant” (2007).
In brackets after ≈: the same amount, converted by molar mass.

Assays:
Type in all cases: functional
Pseudomonas sp. [1] = experiment: Antibacterial activity against Pseudomonas sp. B13 GFP1 containing macrolide resistance plasmid pRSB111
How it was run: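 Host is Pseudomonas sp. strain B13 GFP1 carrying pRSB111, captured by exogenous mating from wastewater-plant final effluent. It is maintained in LB with erythromycin (300 μg/ml) at 30°C. MIC is in μg/ml, with the plasmid-free B13 GFP1 strain tested alongside.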

Escherichia coli [2] = experiment: Antibacterial activity against Escherichia coli DH5-alpha containing macrolide-resistant pUC18-mph(E) region; conditions: DH5alpha
How it was run: (§1)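 Host is E. coli DH5α carrying pUC18 with PCR-amplified fragments of the pRSB111 macrolide resistance region (covering mphR(E), mph(E) and/or mrx(E)). MIC is read per recombinant strain, with DH5α carrying empty pUC18 as control.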

Pseudomonas sp. [3] = experiment: Antibacterial activity against Pseudomonas sp. B13 GFP1 containing multiresistance plasmid pRSB101
Escherichia coli [4] = experiment: Antibacterial activity against Escherichia coli DH5alpha containing macrolide-resistant pUC18-mph(E)-mrx(E) region; how it was run: as §1
Escherichia coli [5] = experiment: Antibacterial activity against Escherichia coli DH5-alpha containing pUC18; conditions: DH5alpha
How it was run: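 MIC measured for E. coli DH5α transformed with the empty vector pUC18, which served as the control. It was tested alongside DH5α carrying pUC18 clones of PCR-amplified fragments of the pRSB111 macrolide resistance region (mphR(E), mph(E), mrx(E)).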

Escherichia coli [6] = experiment: Antibacterial activity against Escherichia coli DH5-alpha containing macrolide-resistant pUC18-mrx(E) region; conditions: DH5alpha; how it was run: as §1
Pseudomonas sp. [7] = experiment: Antibacterial activity against Pseudomonas sp. B13 GFP1

| Compound | MIC (Pseudomonas sp. [1]) [µg/mL] | MIC (Escherichia coli [2]) [µg/mL] | MIC (Pseudomonas sp. [3]) [µg/mL] | MIC (Escherichia coli [4]) [µg/mL] | MIC (Escherichia coli [5]) [µg/mL] | MIC (Escherichia coli [6]) [µg/mL] | MIC (Pseudomonas sp. [7]) [µg/mL] |
| --- | --- | --- | --- | --- | --- | --- | --- |
| CC[C@H]1OC(=O)[C@H](C)[C@@H](O[C@H]2C[C@@](C)(OC)[C@@H](O)[C@H](C)O2)[C@H](C)[C@@H](O[C@@H]2O[C@H](C)C[C@H](N(C)C)[C@H]2O)[C@](C)(O)C[C@@H](C)/C(=N\OCOCCOC)[C@H](C)[C@@H](O)[C@]1(C)O [ROXITHROMYCIN] | 1400 (≈ 1670 µM) | 550 (≈ 657 µM) | 1200 (≈ 1430 µM) | 2500 (≈ 2990 µM) | 450 (≈ 538 µM) | 300 (≈ 358 µM) | 25 (≈ 29.9 µM) |
| CC[C@H]1OC(=O)[C@H](C)[C@@H](O[C@H]2C[C@@](C)(OC)[C@@H](O)[C@H](C)O2)[C@H](C)[C@@H](O[C@@H]2O[C@H](C)C[C@H](N(C)C)[C@H]2O)[C@](C)(O)C[C@@H](C)C(=O)[C@H](C)[C@@H](O)[C@]1(C)O [ERYTHROMYCIN] | 2500 (≈ 3410 µM) | 250 (≈ 341 µM) | 2500 (≈ 3410 µM) | 2400 (≈ 3270 µM) | 200 (≈ 273 µM) | 150 (≈ 204 µM) | 20 (≈ 27.3 µM) |
| CC[C@H]1OC(=O)C[C@@H](O)[C@H](C)[C@@H](O[C@@H]2O[C@H](C)[C@@H](O[C@H]3C[C@@](C)(O)[C@@H](O)[C@H](C)O3)[C@H](N(C)C)[C@H]2O)[C@@H](CC=O)C[C@@H](C)C(=O)/C=C/C(C)=C/[C@@H]1CO[C@@H]1O[C@H](C)[C@@H](O)[C@@H](OC)[C@H]1OC [TYLOSIN] | 400 (≈ 437 µM) | – | 150 (≈ 164 µM) | – | – | – | 150 (≈ 164 µM) |
